From ChEMBL document CHEMBL1136225, “Selective 3-amino-2-pyridinone acetamide thrombin inhibitors incorporating weakly basic partially saturated heterobicyclic P1-arginine mimetics” (Bioorg Med Chem Lett, 2003)

Tests used:
Coagulation factor X = Coagulation factor X (Homo sapiens, UniProt P00742); assay: Inhibitory activity against coagulation factor X
Method in brief: (§1)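 Amidolytic enzyme assays with chromogenic substrates for thrombin, trypsin and factor Xa; Ki derived from IC50 by Cheng–Prusoff, or from reaction velocity equations with and without inhibitor using the relevant Km.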

Homo sapiens [1] = species: Homo sapiens; assay: Concentration required to double the activated partial thromboplastin time in human plasma; format: functional
Method in brief: (§2)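 Standard clotting assays (APTT, PT and TT) run in human plasma; value is the inhibitor concentration required to double each clotting time.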

Homo sapiens [2] = species: Homo sapiens; assay: Concentration required to double the prothrombin time in human plasma; format: functional; method in brief: as §2
Homo sapiens [3] = species: Homo sapiens; assay: Concentration required to double the thrombin time in human plasma; format: functional; method in brief: as §2
Prothrombin = Prothrombin (Homo sapiens, UniProt P00734); assay: Inhibitory activity against thrombin; method in brief: as §1
[4] = pKa value was determined; format: physicochemical
[5] = biological target: T1, Serine protease 1 (Bos taurus) (UniProt P00760); assay: Selectivity for inhibition of thrombin to that of trypsin
T1 sequence (whole entry): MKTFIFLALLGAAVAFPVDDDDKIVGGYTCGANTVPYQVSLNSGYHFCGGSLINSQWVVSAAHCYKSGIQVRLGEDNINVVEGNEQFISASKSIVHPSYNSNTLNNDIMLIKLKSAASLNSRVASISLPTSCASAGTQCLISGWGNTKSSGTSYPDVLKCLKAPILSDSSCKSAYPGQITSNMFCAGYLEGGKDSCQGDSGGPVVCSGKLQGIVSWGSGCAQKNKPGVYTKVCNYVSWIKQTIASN
Method in brief: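 Selectivity expressed as Ki(trypsin)/Ki(thrombin), with both Ki values from chromogenic-substrate amidolytic assays.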

Serine protease 1 [6] = biological target: T2, Serine protease 1 (Bos taurus, UniProt P00760); assay: Inhibitory activity against Trypsin; Inactive; method in brief: as §1
T2 sequence (P00760 whole entry): T1 sequence (whole entry)

Serine protease 1 [7] = biological target: T2, Serine protease 1; assay: Inhibitory activity against Trypsin; method in brief: as §1
Serine protease 1 [8] = biological target: T2, Serine protease 1; assay: Inhibitory activity was evaluated against Trypsin; Inactive; method in brief: as §1

Chain of Coagulation factor X (P00742 41-179 limits assumed): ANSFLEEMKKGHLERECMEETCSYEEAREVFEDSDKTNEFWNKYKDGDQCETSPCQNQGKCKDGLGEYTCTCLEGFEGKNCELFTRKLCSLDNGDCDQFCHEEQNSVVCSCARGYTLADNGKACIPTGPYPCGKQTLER
Chain of Coagulation factor X (P00742 235-488 limits assumed): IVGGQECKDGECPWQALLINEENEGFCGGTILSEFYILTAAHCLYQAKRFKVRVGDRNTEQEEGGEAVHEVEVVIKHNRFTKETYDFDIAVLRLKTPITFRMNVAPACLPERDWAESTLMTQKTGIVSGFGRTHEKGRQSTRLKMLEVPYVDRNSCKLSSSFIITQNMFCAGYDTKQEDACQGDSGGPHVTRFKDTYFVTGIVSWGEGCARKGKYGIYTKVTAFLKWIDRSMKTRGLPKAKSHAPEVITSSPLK

Compound	Ki (Coagulation factor X) [µM]	Ki (Prothrombin) [µM]	pKa [4]	Selectivity [5]	Ki (Serine protease 1 [6]) [µM]	Ki (Serine protease 1 [7]) [µM]	Ki (Serine protease 1 [8])	Concentration (Homo sapiens [1]) [µM]	Concentration (Homo sapiens [2]) [µM]	Concentration (Homo sapiens [3]) [µM]
Cc1ccc(NS(=O)(=O)Cc2ccccc2)c(=O)n1CC(=O)NCC1CCc2nc(N)sc2C1 (stereo unspecified)	106	2.5	–	–	–	–	–	121	334	44
Cc1ccc(NS(=O)(=O)Cc2ccccc2)c(=O)n1CC(=O)NC1CCc2nc(N)sc2C1 (stereo unspecified)	–	–	6.1	–	–	–	–	–	–	–
Cc1ccc(NS(=O)(=O)Cc2ccccc2)c(=O)n1CC(=O)NCC1CCc2nn(C)cc2C1 (stereo unspecified)	95	11.8	3.6	47	–	557	–	318	> 400	105
Cc1ccc(NS(=O)(=O)Cc2ccccc2)c(=O)n1CC(=O)NCc1ccc2[nH]ncc2c1	–	0.0087	–	–	–	–	–	–	–	–
Cc1ccc(NS(=O)(=O)Cc2ccccc2)c(=O)n1CC(=O)NC1CCc2nn(C)cc2C1 (stereo unspecified)	90.2	–	3.2	32	–	807	–	> 200	> 400	375

More lines, in order of falling Ki (Coagulation factor X), values ahead:

Ki (Coagulation factor X) [µM]	Ki (Prothrombin) [µM]	pKa [4]	Selectivity [5]	Ki (Serine protease 1 [6]) [µM]	Ki (Serine protease 1 [7]) [µM]	Ki (Serine protease 1 [8])	Compound	Concentration (Homo sapiens [1]) [µM]	Concentration (Homo sapiens [2]) [µM]	Concentration (Homo sapiens [3]) [µM]
103	0.17	4	–	–	–	Not Active	Cc1ccc(NS(=O)(=O)Cc2ccccc2)c(=O)n1CC(=O)NCC1CCc2n[nH]cc2C1 (stereo unspecified)	20.5	30.6	5.2
99	–	3.7	93	–	–	–	Cc1ccc(NS(=O)(=O)Cc2ccccc2)c(=O)n1CC(=O)NC1CCc2n[nH]cc2C1 (stereo unspecified)	272	> 400	105
87.3	6.9	–	–	640	–	–	Cc1ccc(NS(=O)(=O)Cc2ccccc2)c(=O)n1CC(=O)NCC1CCc2nc(N)ncc2C1 (stereo unspecified)	219	> 400	84
